ChEMBL document CHEMBL4138242, “Synthesis and antibacterial evaluation of novel cationic chalcone derivatives possessing broad spectrum antibacterial activity” (Eur J Med Chem, 2018)

Legend:
[1] = system: Escherichia coli; assay: Ratio of MIC for Escherichia coli ATCC 25922 after 20 passages to MIC for Escherichia coli ATCC 25922 before 20 passages; type: functional, organism-based
Procedure, shortened: (§1)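 The MIC was first measured by broth microdilution. Cells grown at MIC/2 were then carried into a fresh MIC assay after each 24 h, repeated over 20 serial passages. Norfloxacin (S. aureus) and colistin (E. coli) served as control antibiotics. Resistance was defined as a >4-fold rise over the original MIC.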

[2] = system: Staphylococcus aureus; assay: Ratio of MIC for Staphylococcus aureus ATCC 29213 after 20 passages to MIC for Staphylococcus aureus ATCC 29213 before 20 passages; type: functional; procedure, shortened: as §1

Row | Molecule | Ratio [1] | Ratio [2]
1 | COLISTIN | 32 | 
2 | CCn1cc(C(=O)O)c(=O)c2cc(F)c(N3CCNCC3)cc21 [NORFLOXACIN] |  | 256
